Starred links: 1 amine or outer side, 2 acyl side, 3 side chain; linkers in the order of their positions; H or OH if unused. Non-standard residues stand in square brackets, D forms with d. Residues, ends and D or L forms follow the SMILES beside them. *: point of attachment. Dmt = Cc1cc(O)cc(C)c1C[C@H](N)C(=O)O; εLys = N[C@@H](CCCCN[*:1])C(=O)[*:2]; Tic = O=C(O)[C@@H]1Cc2ccccc2CN1; NHBn = c1ccc(CN*)cc1; NHPh = c1ccc(N*)cc1
How the values were obtained:
[1] = target: Mu-type opioid receptor (Rattus norvegicus, UniProt P33535); experiment: Displacement of [3H]DAMGO 2 from mu opioid receptor in Sprague-Dawley rat brain P2 synaptosomal membrane
Outline: (§1)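 Competition binding at equilibrium, 2.5 h at 23 °C, on rat brain P2 synaptosomes preincubated to remove endogenous opioids, stored at -80 °C in buffered 20% glycerol. Five to eight peptide doses, duplicate assays, 3-5 independent preparations. Filtration on polyethylenimine-soaked (0.1%) glass fibre filters, three washes in ice-cold buffered BSA; Ki by Cheng-Prusoff, mean ± SE.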

[2] = target: Delta-type opioid receptor (Rattus norvegicus, UniProt P33533); experiment: Displacement of [3H]deltorphin 2 from delta opioid receptor in Sprague-Dawley rat brain P2 synaptosomal membrane; outline: as §1
[3] = target: Delta-type opioid receptor (Mus musculus, UniProt P32300); experiment: Antagonist activity at delta opioid receptor in mouse vas deferens assessed as inhibition of electrically-stimulated contraction; type: functional, tissue-based; conditions: read-out: pA2 (converted)
Outline: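 Single mouse vas deferens in organ bath, balanced salt physiological buffer pH 7.5, electrically stimulated. Antagonism measured against δ-agonist deltorphin II; pA2 derived by Schild plot (method of Kosterlitz and Watt).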

[4] = target: T1, Opioid receptors; mu & delta (Rattus norvegicus) (UniProt P33533+P33535); experiment: Selectivity ratio of Ki for rat delta opioid receptor to Ki for rat mu opioid receptor; type: protein assay
[5] = target: Mu-type opioid receptor (Cavia porcellus, UniProt P97266); experiment: Agonist activity at mu opioid receptor in Hartley guinea pig ileum assessed as inhibition of electrically-stimulated contraction; type: functional, tissue-based
Outline: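 Myenteric plexus-longitudinal muscle strips (2-3 cm) from small intestine of male Hartley guinea pigs in organ bath, physiological buffer pH 7.5. Inhibition of electrically evoked contraction; IC50 (nM) from dose-response curves, mean ± SE of five or six separate tissue assays; endomorphin-2 as internal standard.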

[6] = target: T1, Opioid receptors; mu & delta (Rattus norvegicus); experiment: Selectivity ratio of Ki for mu opioid receptor to Ki for delta opioid receptor; type: protein assay

Chain of Delta-type opioid receptor (Mus musculus, UniProt P32300) (P32300 whole entry): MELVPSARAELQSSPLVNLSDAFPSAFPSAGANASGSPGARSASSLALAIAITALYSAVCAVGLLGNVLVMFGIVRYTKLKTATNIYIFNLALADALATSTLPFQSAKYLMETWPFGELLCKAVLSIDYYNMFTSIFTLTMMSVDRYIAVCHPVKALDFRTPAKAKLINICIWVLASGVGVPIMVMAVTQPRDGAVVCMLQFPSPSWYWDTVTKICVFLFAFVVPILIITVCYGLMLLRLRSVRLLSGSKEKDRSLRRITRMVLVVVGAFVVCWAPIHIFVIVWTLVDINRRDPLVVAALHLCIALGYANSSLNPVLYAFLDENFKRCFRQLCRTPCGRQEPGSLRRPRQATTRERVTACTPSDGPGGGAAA
Chain of Mu-type opioid receptor (Cavia porcellus, UniProt P97266) (P97266 whole entry): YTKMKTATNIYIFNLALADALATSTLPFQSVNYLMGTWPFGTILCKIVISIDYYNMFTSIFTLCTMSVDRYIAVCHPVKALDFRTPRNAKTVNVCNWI
Chain of Delta-type opioid receptor (Rattus norvegicus, UniProt P33533) (P33533 whole entry): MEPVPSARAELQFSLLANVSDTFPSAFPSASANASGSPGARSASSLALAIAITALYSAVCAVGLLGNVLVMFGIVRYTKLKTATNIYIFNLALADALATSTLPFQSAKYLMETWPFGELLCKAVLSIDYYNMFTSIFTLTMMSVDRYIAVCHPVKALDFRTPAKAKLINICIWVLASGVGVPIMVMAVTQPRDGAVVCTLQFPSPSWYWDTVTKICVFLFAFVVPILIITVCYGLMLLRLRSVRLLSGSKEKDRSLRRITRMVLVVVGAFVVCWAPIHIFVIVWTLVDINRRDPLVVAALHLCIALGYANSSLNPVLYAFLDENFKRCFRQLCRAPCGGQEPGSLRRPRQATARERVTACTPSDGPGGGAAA
T1 sequence (P33533 whole entry, looked up): as the sequence (P33533 whole entry) above
T1 sequence (P33535 whole entry, looked up): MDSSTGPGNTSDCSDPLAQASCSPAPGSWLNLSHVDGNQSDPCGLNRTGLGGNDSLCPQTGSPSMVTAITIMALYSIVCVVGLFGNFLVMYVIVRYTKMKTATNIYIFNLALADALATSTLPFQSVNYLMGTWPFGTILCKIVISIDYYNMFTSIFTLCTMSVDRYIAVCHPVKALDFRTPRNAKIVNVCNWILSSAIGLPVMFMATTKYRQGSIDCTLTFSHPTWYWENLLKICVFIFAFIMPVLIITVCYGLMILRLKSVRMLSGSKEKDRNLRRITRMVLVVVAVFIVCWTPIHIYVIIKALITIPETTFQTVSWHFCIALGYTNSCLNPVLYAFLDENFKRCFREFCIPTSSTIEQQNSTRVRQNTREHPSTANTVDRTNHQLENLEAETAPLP
Chain of Mu-type opioid receptor (Rattus norvegicus, UniProt P33535) (P33535 whole entry): as the sequence (P33535 whole entry, looked up) above

`Cc1cc(O)cc(C)c1C[C@H](N)C(=O)N1Cc2ccccc2C[C@H]1C(=O)NCCCC[C@H](N)C(=O)NCc1ccccc1` (H-[Dmt]-[Tic]-[εLys]-NHBn) gave a Ki [1] of 0.6 nM, a Ki [2] of 1 nM and a Kb [3] of 15.5 nM. For the same molecule, the Ratio Ki [4] was 1.7 and the IC50 [5] was 553 nM.

Molecule `CC(=O)N[C@@H](CCCCNC(=O)[C@@H]1Cc2ccccc2CN1C(=O)[C@@H](N)Cc1c(C)cc(O)cc1C)C(=O)Nc1ccccc1` has a Ki [1] of 2.57 nM, a Ki [2] of 0.22 nM and a Ratio Ki [6] of 11.7. The Kb [3] was 6.61 nM and the IC50 [5] was 486 nM.

`Cc1cc(O)cc(C)c1C[C@H](N)C(=O)N1Cc2ccccc2C[C@H]1C(=O)NCCCC[C@H](NC(=O)OCc1ccccc1)C(=O)Nc1ccccc1` showed a Ki [1] of 2.67 nM, a Ki [2] of 0.47 nM and a Ratio Ki [6] of 5.7. For the same molecule, the Kb [3] was 5.89 nM and the IC50 [5] was 711 nM.

For `CC(=O)N[C@@H](CCCCNC(=O)[C@@H]1Cc2ccccc2CN1C(=O)[C@@H](N)Cc1c(C)cc(O)cc1C)C(=O)NCc1ccccc1`, the Ki [1] was 3.43 nM, the Ki [2] was 0.21 nM and the Ratio Ki [6] was 16.3. For the same molecule, the Kb [3] was 8.51 nM and the IC50 [5] was 1990 nM.

Work on `CC(=O)N[C@@H](CCCCNC(=O)[C@@H]1Cc2ccccc2CN1C(=O)[C@@H](N)Cc1c(C)cc(O)cc1C)c1nc2ccccc2[nH]1` yielded a Ki [1] of 0.99 nM, a Ki [2] of 0.21 nM and a Ratio Ki [6] of 4.7. The Kb [3] was 7.59 nM and the IC50 [5] was 610 nM.

In the case of `Cc1cc(O)cc(C)c1C[C@H](N)C(=O)N1Cc2ccccc2C[C@H]1C(=O)NCCCC[C@H](NC(=O)OCc1ccccc1)C(=O)NCc1ccccc1`, the Ki [1] is reported as 3.15 nM, the Ki [2] is reported as 0.53 nM and the Ratio Ki [6] is reported as 5.9. The Kb [3] was 5.37 nM and the IC50 [5] was 1450 nM.

Work on `Cc1cc(O)cc(C)c1C[C@H](N)C(=O)N1Cc2ccccc2C[C@H]1C(=O)NCCCC[C@H](NC(=O)OCc1ccccc1)c1nc2ccccc2[nH]1` yielded a Ki [1] of 2.78 nM, a Ki [2] of 0.86 nM and a Ratio Ki [6] of 3.2. It also gave a Kb [3] of 15.1 nM and an IC50 [5] of 618 nM.

In the case of `Cc1cc(O)cc(C)c1C[C@H](N)C(=O)N1Cc2ccccc2C[C@H]1C(=O)NCCCC[C@H](N)c1nc2ccccc2[nH]1`, the Ki [1] is reported as 1.02 nM, the Ki [2] is reported as 2.64 nM and the Kb [3] is reported as 8.13 nM. The Ratio Ki [4] was 2.6 and the IC50 [5] was 434 nM.

With `Cc1cc(O)cc(C)c1C[C@H](N)C(=O)N1Cc2ccccc2C[C@H]1C(=O)NCCCC[C@H](N)C(=O)Nc1ccccc1` (H-[Dmt]-[Tic]-[εLys]-NHPh) the Ki [1] was 0.89 nM, the Ki [2] was 2.02 nM and the Kb [3] was 12 nM. For the same molecule, the Ratio Ki [4] was 2.3 and the IC50 [5] was 515 nM.

Source: ChEMBL document CHEMBL1147884, “Further studies on the effect of lysine at the C-terminus of the Dmt-Tic opioid pharmacophore” (Bioorg Med Chem, 2007)
